Reference: the EternaBench riboswitch data

System: MS2 coat protein
Experiment: apparent Kd, MS2 coat protein; higher = weaker binding; RNA-MaP array; FMN 200 µM where present
In short: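 Designs were transcribed by stalled E. coli RNA polymerase on Illumina sequencing-chip clusters. They were titrated with SNAP-549-labelled MS2 coat protein from 0.7 or 1.5 nM, doubling to 3 µM, without and then with constant ligand. Buffer: 100 mM Tris-HCl pH 7.5, 80 mM KCl, 4 mM MgCl2, BSA, DTT, yeast tRNA, Tween-20. Green signal was normalised to red-channel RNA signal and control-cluster median Fmax. Apparent Kd is the median of filtered per-cluster binding-curve fits.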

[1] = designed as: OFF switch for flavin mononucleotide, no ligand
[2] = ligand present: flavin mononucleotide, designed as: OFF switch for flavin mononucleotide
[3] = designed as: ON switch for flavin mononucleotide, no ligand
[4] = ligand present: flavin mononucleotide, designed as: ON switch for flavin mononucleotide

Sequence	apparent Kd [1] [nM]	apparent Kd [2] [nM]	apparent Kd [3] [nM]	apparent Kd [4] [nM]
CGGAGGUCAGGAUAUGCAUGGCGGGACUUGCGUCGUGGCGUGCAGAAGGGACAUGAGGAUCACCCAUGUGGAGG	155	267	–	–
UAUUAGAUCCGAGGAUAUCCUUAUUAGAAACAUGAGGAUCACCCAUGUAAAGGGAAUUAUUUGUAGGAGAAGGCGGAUUUAGUU	–	–	67.5	52.9
UUGGACGUCGUAGGAUAAGUAGGAUAUUCCUACAUGAGGAUCACCCAUGUUGACAUGGAAGAAGGACAGAAGGACGAUGUCCAU	–	–	96.2	4.48
GCCGAAAAUGUGAGGAUAUACCUAUGGAUACAUAGGUAGAAGGCACAUGAGGAUCACCCAUGUUCCUCAUCGGC	114	435	–	–
CGCCCGGGAGGAUAUCCAAUAUAUGACAUGAGGAUCACCCAUGUUUCCACUCGUACCUCCGGAGAAGGCCCGGCGC	22.2	22.4	–	–
CGCUAGUCAGGAUAUACGAACAUGUCAAAAGACGUGAAGGGACAUGAGGAUCACCCAUGUAGAAGGGACUAGCG	36.8	206	–	–
UAUAUAAUAAGAGCUGGCUCUAAAACAUGAGGAUCACCCAUGUAGGAUAUCAGCACGAUAAGUGCUGAGAAGGACAACCAGCUC	16.3	17.3	–	–
GAUUAACAUGAGGAUCACCCAUGUCGUUAAAUGGGAGGAUAUACGUGGACCGUAGUCCGCGUAGAAGGCCUAAUUG	–	–	144	29.2
CGAGGCGUACAUGAGGAUCACCCAUGUACCUAACAACAAAGCAAGGAUAUCCUGGCUAUAAUACAGGAGAAGGUGUGGUCCUUA	–	–	–	178
UAAAUGUGAGGAUAUUCGAAUAACUCGGAGACGAGUUGUUCGGAGAAGGCACAUGAGGAUCACCCAUGUUCCUU	22.5	216	–	–
AAACACGAUCGAGGAUAUCAUGCUUACGUCCCGGAUCCAUAAACAUGAGGAUCACCCAUGUGAUAUGAGAAGGCGAUAGUCAUA	19.5	26.9	–	–
AAGGAGUCAGGAUAUGCUGCUCGUCACUUGCGUGAUGAGUAGCAGAAGGGACAUGAGGAUCACCCAUGUAAAAA	56.9	55.8	–	–
UAUUAUUGCAAGGAUAUGCUUUUUAUUUCUUUUGCAGAAGGUGCAACAUGAGGAUCACCCAUGUUUCCGGGUAU	19.7	28.9	–	–
CCGACGAAAAUCGGGCUACAUGAGGAUCACCCAUGUGCUUCACAGGAUAUGGUACGUAGUGAGUUCCAGAAGGGUGAUUAAUCU	–	–	205	129
CACGUACAUGAGGAUCACCCAUGUUAGGAUAUGCCGGGUUAGAGCCAACUAAAAACCCGUAGAAGGGACGAAAC	23.1	25.3	–	–
UCAUUAGCGGGCGGAUCGGUUGGACAUGAGGAUCACCCAUGUAGAAGGACCGGUGGAUUCCGGCGGUAGGAUAUACAUUUGGUG	12.7	19.8	–	–
ACACUCUAUGCAGGAUAUCGAGCCUGGGCCUUGUUUUUUGUAAACAUGAGGAUCACCCAUGUCUUCGAGAAGGGCAUAACACCG	372	136	–	–
CAAUGCCUGUCGAUGCUCGACAUGAGGAUCACCCAUGUAUAGCAGGAUAUGCAGAACUGACUCGUGCAGAAGGGCUAUACCUAA	25.8	61.1	–	–
UGGUACUAGGGAGGAUAUGGGAAGAUACAUGAGGAUCACCCAUGUUUAAGAAGGCCGAGAGGCAACUAGAAGGCCCUAGUACCU	–	–	396	16
UUUAUGUCAGGAUAUGAGUAGUAGAACAAUAGUACUACUACUCAGAAGGGACAUGAGGAUCACCCAUGUUUCUC	23.4	143	–	–
GCAAUAGCAUGAGGAUAUGCUGGAGUUUAGACAGCAGAAGGCAUGUCAUAAGACAUGAGGAUCACCCAUGUAGUUACAAUGGCA	–	–	26.9	11.3
AACUUGCGCACAGGAUAUCCACGGAGCGGACGUGGAGAAGGGUGACAUGAGGAUCACCCAUGUACGUAAGUCUGGAUCACUUCC	–	–	116	42.3
GGAAGACAAAGUCUUCCAAUUCGAACAUGAGGAUCACCCAUGUAGGAUAUGCUACUCAAAGAGUAGCAGAAGGACAUGUGCUUU	37.3	164	–	–
GCUUUCGCAUGAGGAUAUGCUCGAGUUUAGAGAGCAGAAGGCAUGUCAUAAGACAUGAGGAUCACCCAUGUAGUUAAAAUUGCA	–	–	164	10.7

Sequence	apparent Kd [1] [nM]	apparent Kd [2] [nM]	apparent Kd [3] [nM]	apparent Kd [4] [nM]
CAGAAGUCAGGAUAUGCAUGGCGGGACUUGCGUCGUGGCGUGCAGAAGGGACAUGAGGAUCACCCAUGUAAAGC	50.9	51.2	–	–
UGACAUAUAUAGAAGGGUAGUAGGGUAUUACAUGAGGAUCACCCAUGUAUUAUAGGAUAUGUAUAAAGUUAUUAUUCAAGUAAA	15.8	13	–	–
CAGCCCUGAGGAUAUCCAUCCUUGUACAUGAGGAUCACCCAUGUUUCCCUCUGGGCUUUCGGAGAAGGCAGGUAUC	61	61.7	–	–
CGUGCGUAUGUGAGGAUAUGCUGGUCCUUGGAUCGGCAGAAGGCACAUGAGGAUCACCCAUGUGGUGUCGUUCC	42.8	274	–	–
GUAGAGUAAGGAUAUGGAGAAUAGGAUAGAAUGGUUAGAAUCUAGAAGGUACAUGAGGAUCACCCAUGUAAUGU	21.7	20.8	–	–
GUAUGAGCGAUAGGAUAUACUGAGAUUGAAUGGGUAGAAGGAUUUCUUGUGGGAAAGACAUGAGGAUCACCCAUGUCGCGGACC	–	–	299	176
GUCGAAGCUGUACCAGUCGACGGUCAGGAUAUACAUGAGGAUCACCCAUGUGCUAUUGAUACUAUGUAGAAGGGACCCACCGCA	10.7	11.2	–	–
AGGAGAAAUGUAGGAUAUGGGUAUAUAUAUGGGCAAAGCGCAUAUAUAUACCCAGAAGGACAUGAGGAUCACCCAUGUUUCCCU	12.5	12.9	–	–
UGUGUUAUUGGAGGAUAUCGAUAUCAAACAUGAGGAUCACCCAUGUUGAGGAUCACACAUGUACAUGAGAAGGCCGACGUAGUG	–	–	13.3	14.5
AGGUGUAGAGGAUAUUUAUUCUUCCACAUGAGGAUCACCCAUGUCCCGGUCACCAGGGACGGAGAAGGCUACACCA	77	88.3	–	–
ACAUUUUAUGCAGGAUAUUGACAUAUAUUUAAACAAGAAGGGCAUUACAUGAGGAUCACCCAUGUUAUAUUGGUAUAUAAGUUC	17.4	14.8	–	–
UGGUACUAGGGAGGAUAUGGGAAGAUACAUGAGGAUCACCCAUGUUUAAGAAUGCCGAGCGGCAACUAGAAGGCCCUAGUACCU	–	–	479	20.8
AUAUAGUCAGGAUAUCGAAGUGAGUGUUGGUGGGUAAGGUACGAGAAGGGACAUGAGGAUCACCCAUGUAGGAA	59.7	44.1	–	–
GUAGAGUAGUGAGGAUAUACGAGUACGAUAGUACGGCGAUCCAUUAAUACAUGAGGAUCACCCAUGUAGAAGGCACUUCUCUAC	6.6	84	–	–
GCAGCAAUCUAAUACAUGAGGAUCACCCAUGUCGAGAGAUAUGAGGAUAUGCAUCUGAAGAAGAUGCAGAAGGCAUUGUGCUGC	–	–	10.7	6.48
UUGGACGUCUUAGGAUAUGUAGGAUAUUCCUACAUGAGGAUCACCCAUGUUGACAUGGAAGAAGGACAGAAGGACGAUGUCCAU	–	–	418	11.2
GAUUAACAUGAGGAUCACCCAUGUGAGGAUAUGGACUGGCUCACUUUUCGAUUCCCGUCUAGAAGGCGCAUUUU	50.1	50.1	–	–
GUGCGAGCCACAGGAUAUCUACAGAUUUAUUGUAGAGAAGGGUGACCUCGUGCACCACAUGAGGAUCACCCAUGUAACUAGGCG	–	–	30	48.2
GGAUCUUGGGUCAGGAUAUGCUGGUAUUUUUGCCAGCAGAAGGGACAUGAGGAUCACCCAUGUUCUUGGUUUUG	10.7	13.9	–	–
CGUCUAUGCUAGAAGGCAUGAAACAUGAGGAUCACCCAUGUCAAAGACAUGAGGAUAUAGCAUAGACGAAAAGUGCGAAAGCAC	–	–	4.43	3.26
ACAUGAGGAUCACCCAUGUAUAGAUUUGAAUGUUAAGUUACGUAGGAUAUCGUGUUUAGUAUGAUCGAGAAGGACGAUCUGAUA	–	–	25.8	20.8
UGUCGGAGCAGAGGAUAUUACAUGAGGAUCACCCAUGUAUGAUCCAAUAGCUGGAAACAGCAAUGUAAGAAGGCUGCUCCGACA	291	8.48	–	–
AGAUAGGACAGAGGAUAUACGUGCUAGAGAUACUAGCAAAAUUUCCUCACAUGAGGAUCACCCAUGUAGAAGGCUGUCCUAUCG	15.6	436	–	–
UGACGGAGCUGAGGAUAUAUACAUGAGGAUCACCCAUGUAAGCUCCAGGAAACUGGAGCAAAUGUAUAGAAGGCAGCUCCGUCA	30.3	48	–	–
